The target in test [1] is T1, 5-hydroxytryptamine receptor 1B (Homo sapiens, UniProt P28222). Kind of test: Displacement of [3H]GR125743 from 5HT1B receptor transfected in CHO cells. It is filed as cell-based. A digest of the protocol: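 Competition binding used a stably transfected CHO cell line expressing 5HT1B receptor. [3H]-GR125743 was the radioligand, and Ki values were derived from displacement.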

In test [2] the target is T1, 5-hydroxytryptamine receptor 1B. In words: Antagonist activity at 5HT1B receptor expressed in CHO cells assessed as effect on 5-HT-induced stimulation of [35S]GTP-gamma-S binding at 10 uM. It is filed as functional, cell-based. A general note: GTPγS resists hydrolysis and so accumulates on activated G proteins.

pKi: −log10 of the molar value.

The term pKi denotes the negative decadic logarithm of the Ki, by convention in mol/L. Read a low pKi as a large Ki.

T1 sequence (P28222 whole entry): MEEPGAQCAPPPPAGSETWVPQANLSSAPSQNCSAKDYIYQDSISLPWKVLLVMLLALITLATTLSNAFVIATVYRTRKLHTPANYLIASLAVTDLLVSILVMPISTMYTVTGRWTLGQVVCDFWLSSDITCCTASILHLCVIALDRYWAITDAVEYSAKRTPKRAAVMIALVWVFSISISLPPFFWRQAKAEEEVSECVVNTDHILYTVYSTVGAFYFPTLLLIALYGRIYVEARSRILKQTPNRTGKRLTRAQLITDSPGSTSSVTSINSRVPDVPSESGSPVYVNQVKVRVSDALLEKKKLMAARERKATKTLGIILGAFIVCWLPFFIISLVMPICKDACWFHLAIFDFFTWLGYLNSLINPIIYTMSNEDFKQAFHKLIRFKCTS

`COc1cc(N2CCCN(C)CC2)c2[nH]c(C(=O)Nc3ccc(N4CCOCC4)cc3)cc(=O)c2c1`: in test [1], the pKi was 9.05. Moreover, the Intrinsic activity in test [2] is -34%.
As to `COc1cc(N2CC[C@@H](N(C)C)C2)c2[nH]c(C(=O)Nc3ccc(N4CCOCC4)cc3)cc(=O)c2c1`, in test [1], the pKi was 7.46.
With `COc1cc(N2CCN(C)CC2)c2[nH]c(C(=O)Nc3ccc(N4CCOCC4)cc3)cc(=O)c2c1`, the pKi in test [1] is 8.46. For the same compound, the Intrinsic activity in test [2] was -34%.
`COc1cc(N(C)CCN(C)C)c2[nH]c(C(=O)Nc3ccc(N4CCOCC4)cc3)cc(=O)c2c1`: the pKi in test [1] is 6.41.
On the same count and under the same terms, next, `COc1cc(N2CCN(C)CC2)c2nc(C(=O)Nc3ccc(N4CCOCC4)cc3)cc(N(C)C)c2c1`: 7.29; `COc1cc(N2CC[C@H](N(C)C)C2)c2[nH]c(C(=O)Nc3ccc(N4CCOCC4)cc3)cc(=O)c2c1`: less than 6.00.
The same measure, in the same setting: the value for `CNc1cc(C(=O)Nc2ccc(N3CCOCC3)cc2)nc2c(N3CCN(C)CC3)cc(OC)cc12` was 5.89; that for `COc1cc(N(C)C2CCN(C)C2)c2[nH]c(C(=O)Nc3ccc(N4CCOCC4)cc3)cc(=O)c2c1` (stereo not given) was less than 6.00; that for `CCN1CCC(N(CC)c2cc(OC)cc3c(=O)cc(C(=O)Nc4ccc(N5CCOCC5)cc4)[nH]c23)C1` (stereo not given) was 6.77.
In test [1], `CN1CCN(c2cc(F)cc3c(=O)cc(C(=O)Nc4ccc(N5CCOCC5)cc4)[nH]c23)CC1` showed a pKi of 8.03. Moreover, the Intrinsic activity in test [2] was -34%.
In turn, `COc1cc(N(C)CCCN(C)C)c2[nH]c(C(=O)Nc3ccc(N4CCOCC4)cc3)cc(=O)c2c1` showed a pKi in test [1] of 6.53.
Still for that read-out and setting: the value for `COc1cc(C(=O)Nc2ccc(N3CCOCC3)cc2)nc2c(N3CCN(C)CC3)cc(F)cc12` was 7.52.

The values above are taken from ChEMBL document CHEMBL1145529, “Synthesis of novel quinolone and quinoline-2-carboxylic acid (4-morpholin-4-yl-phenyl)amides: a late-stage diversification approach to potent 5HT1B antagonists” (Bioorg Med Chem, 2007).
